Experimental data reported in PubChem BioAssay.
Records with an inconclusive call do not appear.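 Rule for the calls, unless noted: active = growth inhibition above 25% in both replicates, a cutoff set 3 SD above the mean; inconclusive = above 25% in only one replicate; inactive = the rest.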

Columns and labels:
[1] = OD615 S. cerevisiae growth inhibition, permissive medium, pilot counter-assay, permissive growth control for S. cerevisiae lifespan shortening project (AID 705); conditions: OD615, 24 h, at 10 µM, active compounds read high
Outline: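 Test system: Saccharomyces cerevisiae strain carrying genetically modified DeaD replicative-lifespan system; buffer or medium: SC raffinose/galactose permissive medium; dosing: one dose 10 µM, DMSO 0.25% final; times: 24 h exposure, 30 °C; measured by: OD at 615 nm; read-out basis: growth inhibition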

[2] = Restrictive medium S. cerevisiae growth inhibition, OD615, pilot screen of yeast lifespan reduction project, restrictive growth control (AID 706;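 active = growth inhibition above a set limit, 3 SD over mean compound inhibition, in both replicates, cut at about 43% in these data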;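 note: modified DeaD lifespan yeast strain shifted to restrictive glucose medium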); conditions: OD615, 48 h, at 10 µM, active compounds read high
Outline: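 material = engineered S. cerevisiae DeaD strain | buffer or medium = glucose-based CSMM-D restrictive medium | dosing = one concentration, 10 µM final, 0.25% DMSO | schedule = 4 h pre-growth plus 48 h compound exposure, 30 °C | detection = OD615 absorbance reading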

[3] = viability gain of MRP-1-high H69AR cells under doxorubicin, pilot screen, MRP-1 activator project, CellTiter-Glo, duplicate (AID 807;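 active = viability increase at or above a cutoff of the median across tested compounds plus 3 SD, cut at about 8.5% in these data, passing the limit was not always enough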;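 note: compound pretreatment 18-22 h then 72 h combined with doxorubicin; 0% = doxorubicin alone and 100% = vehicle without doxorubicin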); conditions: H69AR viability with doxorubicin, CellTiter-Glo luminescence; at 10 µM; active compounds read high
[4] = growth suppression of beta-catenin knockout HCT116, pilot screen, human colon tumor cells (AID 823;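 active = cell viability at or below a set limit in both duplicate runs, the limit being the all-compound median minus 4 SD, cut at about 23% in these data, passing the limit was not always enough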;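 note: 0% = wells killed by 20 µM Hyamine and 100% = untreated DMSO cell wells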); conditions: CellTiter-Glo, 60 h, at 10 µM, active compounds read low
[5] = growth suppression of PTEN-deleted HCT116, pilot screen, cell-based, HCT116 clonal line, CellTiter-Glo (AID 824;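 active = viability at or below 27.92% in each of two runs, the all-compound median minus 4 SD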;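 note: 0% = 20 µM Hyamine control and 100% = vehicle cell control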); conditions: 60 h, at 10 µM, active compounds read low
[6] = inhibitors of the yeast RAM network, pilot screen, dse1pr::URA3 reporter, 5-FOA selection (AID 869;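 active = inhibition over a set limit, the all-compound mean plus 3 SD, in both replicate runs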;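 note: 0% = DMSO wells with no growth and 100% = 10 µM 1-NA-PP1 with full growth; RAM network block rescues cells from 5-FOA so hits raise OD615 growth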); conditions: S. cerevisiae dse1pr::URA3 5-FOA growth, OD615, 2 d; at 10 µM; active compounds read high; strain carries analog-sensitive mutant Cbk1 kinase
[7] = RAM signaling pathway blockade in yeast – S. cerevisiae, Pdr1DBD-CYC8 efflux-inhibited sensitized strain, primary screen (AID 1298;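 active = RAM network inhibition above 8.4% in each of two replicates, 3 SD over the compound average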;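 note: 0% = DMSO untreated cells without growth and 100% = 10 µM 1-NA-PP1 full growth; higher means more yeast growth rescued from 5-FOA killing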); conditions: S. cerevisiae cbk1-as DSE1-URA3 strain, 5-FOA growth OD615, 2 d; at 50 µM; active compounds read high

CCOC(=O)C1CCCN(c2cc(=O)n(-c3ccccc3Cl)c(=O)[nH]2)C1 (configuration not stated)
inactive: growth inhibition [1] -3.86% | growth inhibition [2] -18.9% | viability increase [3] -1.99% | viability [4] 89.7% | viability [5] 94.5% | inhibition [6] 1.53% | RAM network inhibition [7] 0.31%

O=C(COc1ccccc1)N1CCN(S(=O)(=O)c2cccs2)CC1
inactive: growth inhibition [1] -4.47% | growth inhibition [2] -11% | viability increase [3] -0.82% | viability [4] 94% | viability [5] 85.3% | inhibition [6] 0.6% | RAM network inhibition [7] 7.83%

COc1ccc(Cn2c(=O)[nH]c3cc(C(=O)NCCCN4CCCC4=O)ccc3c2=O)cc1
inactive: growth inhibition [1] -17.7% | growth inhibition [2] -12.3% | viability increase [3] 0.19% | viability [4] 91.6% | viability [5] 90.4% | inhibition [6] 0.92% | RAM network inhibition [7] 1.36%

COc1cc(CO)cc(Br)c1OCC(=O)O
inactive: growth inhibition [1] -2.25% | growth inhibition [2] -3.28% | viability increase [3] -1.45% | viability [4] 102% | viability [5] 92.5% | inhibition [6] 0.03% | RAM network inhibition [7] -1.46%

Oc1cc(Cc2ccccc2)cnc1CN1CCOCC1
inactive: growth inhibition [1] 1.49% | growth inhibition [2] 2.83% | viability increase [3] -0.73% | viability [4] 96.8% | viability [5] 87.3% | inhibition [6] 0.81% | RAM network inhibition [7] 1.51%

O=C(NCCc1ccccc1)c1ccncc1
inactive: growth inhibition [1] -5.38% | growth inhibition [2] 4.46% | viability increase [3] -0.91% | viability [4] 88.8% | viability [5] 93.5% | inhibition [6] 1.67% | RAM network inhibition [7] 0.86%

COc1ccc(C2(C(F)(F)F)NC(=O)N(C)C(=O)N2C)cc1 (configuration not stated)
inactive: growth inhibition [1] -14.7% | growth inhibition [2] -19.5% | viability increase [3] -0.46% | viability [4] 99% | viability [5] 101% | inhibition [6] 1.11% | RAM network inhibition [7] 2.74%

Cc1ccc(OCCCN(C)C)c(Br)c1
inactive: growth inhibition [1] -0.99% | growth inhibition [2] -6.73% | viability increase [3] -1.22% | viability [4] 89.1% | viability [5] 87.7% | inhibition [6] 1.03% | RAM network inhibition [7] 2.05%

CCN1CCN(CC(=O)NC2CCCCC2)C(=O)C1=O
inactive: growth inhibition [1] -14.6% | growth inhibition [2] -12.4% | viability increase [3] -0.83% | viability [4] 96.1% | viability [5] 96.3% | inhibition [6] 0.89% | RAM network inhibition [7] 2.42%

COc1nc(Nc2ccc(C(C)=O)cc2)nc(OC)n1
inactive: growth inhibition [1] 0.42% | growth inhibition [2] -4.17% | viability increase [3] -4.04% | viability [4] 99.5% | viability [5] 97.9% | inhibition [6] 1.75% | RAM network inhibition [7] 6.28%

Cc1ccsc1C1NC(=O)c2c(sc3c2CCN(C)C3)N1 (configuration not stated)
inactive: growth inhibition [1] -1.86% | growth inhibition [2] 1.39% | viability increase [3] -1.41% | viability [4] 97.5% | viability [5] 98.6% | inhibition [6] 1.37% | RAM network inhibition [7] -0.83%

c1ccc(CN2CCN(c3nc4ccccc4n4cnnc34)CC2)cc1
inactive: growth inhibition [1] -4.76% | growth inhibition [2] -16.2% | viability increase [3] -1.7% | viability [4] 94.8% | viability [5] 86% | inhibition [6] 0.625% | RAM network inhibition [7] 2.12%

CC1(C)C(C#N)=C(N)OC2=C1C(=O)CCC2
inactive: growth inhibition [1] -8.74% | growth inhibition [2] -5.87% | viability increase [3] -0.89% | viability [4] 96.3% | viability [5] 97.4% | inhibition [6] 2.41% | RAM network inhibition [7] 1.3%

COc1ccc(Cc2nnc(-c3cccc(C)c3)o2)cc1OC
inactive: growth inhibition [1] -11.4% | growth inhibition [2] 2.94% | viability increase [3] 1.15% | viability [4] 95.4% | viability [5] 84.4% | inhibition [6] 1.84% | RAM network inhibition [7] 7.99%

CC(=O)N1CCN(c2ccc(NCc3ccc(C)s3)cc2)CC1
inactive: growth inhibition [1] -5.79% | growth inhibition [2] 8.29% | viability increase [3] -2.32% | viability [4] 99% | viability [5] 95% | inhibition [6] 1.92% | RAM network inhibition [7] 7.94%

OC(CN1C2=NCCCN2c2ccccc21)c1ccc(Cl)cc1 (configuration not stated)
inactive: growth inhibition [1] -8.91% | growth inhibition [2] 2.81% | viability increase [3] -4.02% | viability [4] 73.8% | viability [5] 76.1% | inhibition [6] 1.26% | RAM network inhibition [7] 3.02%
